Series [1] deals with METH self-administration. As to conditions: cited from earlier work.
Series [2] has as its system sigma-1 receptors. As to conditions: ref Cao et al, 2016, cited from earlier work; for sigma-1/DAT binding ratio: ratio of binding affinities, Hiranita et al, 2017.
For series [3], the system named is cocaine self-administration. The conditions noted are these: cited from earlier work.
The subject of series [4] is brain stimulation reward. The conditions noted are these: cited from earlier work.
Series [5] has as its system saccharin self-administration. Description: Saccharin self-administration. The format is in vivo, rat. As to conditions: rats (Supplemental Figure S3).
Series [6] has as its system METH self-administration. Description: Intravenous METH self-administration, short access. The format is in vivo, rat. The conditions noted are these: for reduction of METH intake: ShA rats (Supplemental Figure S2). The gist of the method: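 Rats (225-275 g at start, reverse light cycle, free food/water) trained on i.v. METH, 10-15 sessions, then 10 FR1 sessions of 1 h (ShA) or 6 h (LgA) access. Test compound i.p. (vehicle up to 100 mg/kg), 30 min or 1 h pretreatment, then FR1 session; Latin-square, within-subjects. Mean ± SEM; ANOVA or paired t-test vs vehicle, Holm-Sidak.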

For series [7], the system named is cocaine-induced locomotion. As to conditions: ref Zhang et al, 2017; cited from earlier work.
The test system of series [8] is locomotion. The series is described as follows: Locomotion during saccharin self-administration. The format is in vivo, rat. The conditions noted are these: rats (Supplemental Figure S3).
For series [9], the system named is sucrose self-administration. The conditions noted are these: rats; ref Zhang et al, 2017; cited from earlier work.
A short description of series [10]: Phase I metabolic stability in rat liver microsomes. The class given is in vitro ADME. (In general: Liver microsomes are vesicles of endoplasmic reticulum, rich in cytochrome P450 enzymes.)
For series [11], the system named is cocaine-induced reinstatement. As to conditions: ref Zhang et al, 2017; cited from earlier work.
The subject of series [12] is locomotion. The conditions noted are these: cited from earlier work.
The conditions of series [13]: mouse, previously conducted; ref Supplemental Material; cited from earlier work.
Series [14] can be described thus: Plasma and brain levels after single i.p. dose in rats. The class given is in vivo. As to conditions: rat. The gist of the method:
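Rats given a single 10 mg/kg i.p. dose, freshly prepared in 10% DMSO and 10% Tween 80 diluted with sterile saline. At 30 and 120 min (n = 3 per time point), CO2 euthanasia. Heparinized cardiac-puncture blood was spun at once for plasma. Brain was dissected and flash-frozen at -80°C.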

For series [15] the following is noted: ref Cao et al, 2016; cited from earlier work.
The target of series [16] is dopamine transporter (DAT). As to conditions: read-out: Ki, DAT affinity; ref Cao et al, 2016; Zhang et al, 2017; cited from earlier work.
The mark [17] stands for this setting: rats, ref Hiranita et al, 2014, 2017.
The mark [18] stands for this setting: all doses tested i.p. (JJC8-088 3, 10, 30 mg/kg; JJC8-089 1, 3, 10, 30 mg/kg).
Setting [19] is: 10 mg/kg i.p., 30 min post-administration.
[20] abbreviates: 10 mg/kg i.p., 2 h (120 min) post-administration.
[21] abbreviates: 10-30 mg/kg, ref Zhang et al (2017).
[22] abbreviates: 100 mg/kg i.p., 1 h pretreatment, vs vehicle.

Results on 7 compounds are retold here after publication PMC5820113 (Neuropharmacology, 2017).

As usually defined, the half-life is the time in which the quantity being followed falls by half. Low readings indicate fast loss, high ones slow loss. In general, Ki refers to a measure of affinity in units of concentration, obtained from inhibition or displacement. As usually defined, the Kp is the ratio of the level in a tissue or fluid to that in plasma or blood.

Where two headings read alike, the source gives them in different places.

As for `NC(=O)C[S+]([O-])C(c1ccccc1)c1ccccc1` (racemic) [(±)-modafinil], the METH self-administration entry in series [1] (300 mg/kg, very high dose, ref Reichel and See (2012)) was “significantly decreased”.

Take `CCCCN1[C@@H]2CC[C@H]1CC(OC(c1ccc(F)cc1)c1ccc(F)cc1)C2` (stereo partly drawn) [JHW 007, reference compound]: the METH self-administration result in series [1] (setting [17]) is given as “effectively block”. The sigma-1/DAT binding ratio in series [2] is reported as 0.20-0.23. Further, the cocaine self-administration entry in series [3] (setting [17]) is given as “effectively block”.

In the case of `Fc1ccc(C(SCCNCCCc2ccccc2)c2ccc(F)cc2)cc1` [JJC8-016, N-[2-([bis(4-fluorophenyl)methyl]thio)ethyl]-3-phenylpropan-1-amine], in [4] (ref Zhang et al, 2017), the intracranial self-stimulation entry is listed as “without affecting”. In series [5], the “saccharin (sweetened water) self-administration” value (“saccharin” for short) is reported as “significantly reduced”. Also, in series [6] (30 mg/kg i.p., vs vehicle), the “METH intake, LgA rats entire 6 h session” value is “significantly decreased”; the “METH intake, LgA rats first hour” value is “significantly decreased”; the “METH intake, ShA rats 1 h session” value was “significantly decreased”. For the same compound, the reduction of self-administration in series [6] (LgA rats, 1 h time point (Supplemental Figure S2)) is reported as over 50%. Further, the “reduction of METH intake” value in series [6] is on record as over 50%. For the same compound, in series [7], the cocaine-induced locomotion entry is given as “effectively inhibited”. The locomotion result in series [8] is reported as “without causing significant locomotor effects”. Moreover, in series [2], the “affinity for sigma-1 receptors” value is on record as “high affinities”. In addition, in series [3] (ref Zhang et al, 2017), the cocaine self-administration entry is “effectively inhibited”. Moreover, the sucrose self-administration entry in series [9] is listed as “reduce”. The half-life in [10] was determined as 9 min. Moreover, in series [11], the cocaine-induced reinstatement entry was “effectively inhibited”. Also, the locomotor activity result in series [12] (ref Zhang et al, 2017) was “without affecting”. Also, in series [13], the brain penetration entry is recorded as “good brain penetration”.

With `[O-][S+](CCN1CCN(CC(O)Cc2ccccc2)CC1)C(c1ccc(F)cc1)c1ccc(F)cc1` (stereo not drawn) [JJC8-088, 1-[4-(2-[(bis[4-fluorophenyl]methyl)sulfinyl]ethyl)piperazin-1-yl]-3-phenylpropan-2-ol], the “saccharin” value in series [5] is “increased”. Moreover, the “METH intake, LgA rats entire 6 h session” value in series [6] (all doses tested i.p. (3, 10, 30 mg/kg)) is listed as “did not affect”. The “METH intake, LgA rats first hour” value in [6] (setting [18]) is given as “did not significantly change”. Also, in series [6] (setting [18]), the “METH intake, ShA rats 1 h session” value is on record as “did not significantly change”. In addition, in series [14] (10 mg/kg i.p., 30 min and 2 h), the “levels in both brain and plasma” value was “low levels”. Besides, the values for the brain level entry in series [14] (setting [19]) and in series [14] (setting [20]) were “very little” and “nearly undetectable”, respectively. Also, the locomotion entry in [8] is reported as “increased”. In addition, the sigma-1/DAT binding ratio in series [2] is given as over 100. Also, the inhibition constant Ki in [2] (read-out: Ki, sigma1 receptors) is 336 nM; in [16], 2.53 nM. Also, the “t1/2 in mouse liver microsomes” value in series [15] is given as 12.9 min. Also, the half-life in [10] is 39 min.

In the case of `CC(O)CN1CCN(CCSC(c2ccc(F)cc2)c2ccc(F)cc2)CC1` (stereo not drawn) [JJC8-089, 1-[4-(2-[(bis[4-fluorophenyl]methyl)thio]ethyl)piperazin-1-yl]propan-2-ol], the “saccharin” value in series [5] is “significantly reduced”. Moreover, the “METH intake, LgA rats entire 6 h session” value in series [6] (30 mg/kg i.p., vs vehicle) was “significantly decreased”. For the same compound, in [6], the “reduction of METH intake” value is over 50%. In addition, in series [6] (setting [18]), the “METH intake, LgA rats first hour” value is “only observed a group effect” and the “METH intake, ShA rats 1 h session” value was “only observed a group effect”. The same compound showed a brain level in series [14] (setting [19]) of 7.6 ± 0.3 nmol/g. Also, the brain level in [14] (setting [20]) was 3.6 ± 0.7 nmol/g. In addition, in series [14] (brain/plasma, ip, 10 mg/kg), the Kp was in the range of 8 to 9. In series [8], the locomotion result is given as “without causing significant locomotor effects”. Also, in [2], the sigma-1/DAT binding ratio is on record as 0.24 and the “affinity for sigma-1 receptors” value is “high affinities”. The half-life in series [10] came out at 14 min. The Ki in series [16] is 16.7 nM.

`CC(O)CN1CCN(CC[S+]([O-])C(c2ccc(F)cc2)c2ccc(F)cc2)CC1` (stereo not drawn) [JJC8-091, 1-[4-(2-[(bis[4-fluorophenyl]methyl)sulfinyl]ethyl)piperazin-1-yl]propan-2-ol]: the “saccharin” value in series [5] is recorded as “significantly reduced”. In addition, the “METH intake, LgA rats entire 6 h session” value in series [6] (10 mg/kg i.p., vs vehicle) is given as “significant reduction”; in [6] (30 mg/kg i.p., vs vehicle) it was “significant reduction”; in [6] (56 mg/kg i.p., vs vehicle), “significant reduction”. Besides, in series [6] (56 mg/kg i.p., vs vehicle), the “METH intake, LgA rats first hour” value is reported as “decreased”. Further, in [6] (56 mg/kg i.p., vs vehicle), the “METH intake, ShA rats 1 h session” value is listed as “decreased”. Further, the brain level in series [14] (setting [19]) stood at 0.45 ± 0.18 nmol/g; in series [14] (setting [20]) it was 0.30 ± 0.015 nmol/g. Besides, the locomotion entry in series [8] was “without causing significant locomotor effects”. This compound came in with a half-life in series [10] of 126 min. For the same compound, in [16], the Ki is 289 nM.

For `NC(=O)C[S@@+]([O-])C(c1ccccc1)c1ccccc1` [R-MOD, [R]-2-[(diphenylmethyl)sulfinyl]acetamide, reference compound], the brain stimulation reward entry in series [4] (setting [21]) was “enhanced”. In series [5], the “saccharin” value is “did not alter”. In addition, the “METH intake, LgA rats first hour” value in [6] (setting [22]) is “significantly decreased”. In addition, the “METH intake, ShA rats 1 h session” value in series [6] (setting [22]) is “significantly decreased”. In addition, the “METH intake, LgA rats entire 6 h session” value in series [6] (100 mg/kg i.p., vs vehicle (p = 0.058)) is recorded as “nonsignificant”. Further, the “reduction of METH intake” value in series [6] is given as over 50%. Besides, the locomotion result in series [8] was “did not alter”; in [12] (setting [21]), “increased”. The compound further came in with a half-life in [10] of 55 min.
